Test results taken from ChEMBL document CHEMBL6182837, “Discovery and biological evaluation of nitrofuranyl-pyrazolopyrimidine hybrid conjugates as potent antimicrobial agents targeting Staphylococcus aureus and methicillin-resistant S. aureus” (RSC Med Chem, 2025).
Values after ≈ are worked out from the molar mass of the structure shown. Active and inactive are the calls of the source. The calls are words filed in the database; no cut-off is given here.

Key:
[1] = Terminal half life in male Balb/c mouse at 1 mg/kg, iv by LC-MS/MS analysis; format: ADME, organism-based; conditions: in vivo, read-out: beta t1/2 (converted)
Outline: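 Balb/c mice dosed intravenously at 1 mg kg−1; plasma pharmacokinetic profile analysed for half-life, C0, AUC0−t and clearance.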

Escherichia coli = test: Antibacterial activity against Escherichia coli ATCC 25922 incubated for 24 hrs by Alamar blue staining based microdilution method; format: functional
Staphylococcus aureus [2] = test: Antibacterial activity against Staphylococcus aureus SA-1199B overexpressing NorA by Alamar blue staining based analysis; format: functional
[3] = Cytotoxicity against mouse RAW264.7 cells incubated for 48 to 72 hrs by absorbance based assay; format: toxicity, cell-based
Outline: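 MTT read-out: macrophage cells plated at 1 × 10^4 cells per well in DMEM with 10% FBS, 37 °C, 5% CO2; treatment 48 h and 72 h; 2.5 mg ml−1 MTT 3 h, formazan dissolved in DMSO, OD 570 nm; doxorubicin 10 μM control.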

Staphylococcus aureus [4] = test: Induction of resistance development in Staphylococcus aureus ATCC 29213 at 0.5 MIC measured after […]; format: functional, organism-based; conditions: 0.5 M
Outline: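 Bacteria serially passaged under sublethal drug exposure over 20 days, with MIC redetermined at each passage; vancomycin and norfloxacin as controls.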

Staphylococcus aureus [5] = test: Induction of morphological disruption in Staphylococcus aureus ATCC 29213 incubated for 2 to 6 hrs by SEM analysis; format: functional, organism-based; conditions: time 2-6 hrs
Outline: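 S. aureus incubated 2 h and 6 h with compound at 1×, 2×, 4× MIC, imaged by scanning electron microscopy; untreated, vancomycin and daptomycin (1×, 2× MIC) controls.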

[6] = Solubility of compound in water; format: physicochemical
[7] = Lipophilicity, logD of compound; format: physicochemical; conditions: octanol/water

## CCCc1nn(C)c2c(Nc3ccc(O)cc3)nc(-c3ccc([N+](=O)[O-])o3)nc12
[1]
  half-life: 30 min
Escherichia coli
  MIC: inactive
Staphylococcus aureus [2]
  MIC: 0.6 µg/mL (≈ 1.52 µM)
[3]
  IC50: > 100 µg/mL
Staphylococcus aureus [4]
  Activity: inactive
Staphylococcus aureus [5]
  Activity: Active
[6]
  solubility: 1 µg/mL (≈ 2.54 µM)
[7]
  logD: 2.92
